# Hits are enriched below; roughly 0.62% of the tested compounds scored in any of these assays.
# ABCB1 block – inhibitors of human ABCB1 transporter, ABCG2 counter-screen | CCRF-Adr cells, JC-1 efflux, flow cytometry | inhibition, % at 6.6 µM | 190,000 tested, 0.067% active | AID 1326; in the data active = inhibition above about 40%;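 note: 0% = vehicle and 100% = reference inhibitor; higher value means more JC-1 retained so stronger ABCB1 efflux block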
# Mdm2 ligase inh – blocks human Mdm2 ubiquitin ligase activity; signal enhancement, % at 5 µM; cell-based MDM2 ubiquitination luciferase reporter, 2 h; 0 = plate control, 100 = twice control, blank-subtracted; Q00987; 210,000 tested, 0.11% active; AID 1230;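 active = signal enhancement of 30% or more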;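 note: luminescence tracks abundance of the self-degrading MDM2-luciferase fusion protein; higher signal means inhibition of MDM2 E3 ligase activity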
#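 Assay system: stable mammalian line carrying autodegrading MDM2–luciferase fusion reporter; amount: 2000 cells seeded into each well; buffer or medium: DMEM; benchmarks: plate control and blank wells; signal: luciferase luminescence; timing: 2 h compound exposure at 37 °C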
# Rad51 HR inh – Rad51 (human) homologous recombination inhibition. hRad51 DNA strand exchange, fluorescence dequenching. inhibition, % at 10 µM. 200,000 tested, 0.085% active. Q06609;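 active = inhibition above 40% at the single screening dose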;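 note: 0% = DMSO control wells and 100% = blanks with heterologous ssDNA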
#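 Test system: preformed human Rad51 ssDNA filaments; also added: Donor/quencher-labelled 47-bp dsDNA substrate; doses: 10 µM final, single point; times: 37 °C 15-min filament assembly, 30-min compound preincubation, 15-min exchange; detection: FRET fluorescence dequenching, excitation 485 nm, emission 520 nm; read-out basis: Fluorescence-based percent inhibition, control- and blank-normalised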
# Arbovirus inh – blocks arbovirus infection. 200,000 tested, 0.37% active. inhibition, % at 10 µM. AID 1251. arbovirus infection cell-based antiviral screen; in the data active = inhibition above about 30%
# ABCG2 block – inhibitors of human ABCG2 transporter, ABCB1 counter-screen | Q9UNQ0 | 190,000 tested, 0.1% active | IgMXP3 cells, JC-1 efflux, flow cytometry | inhibition, % at 6.6 µM;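 active = inhibition above 80%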;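 note: 0% = DMSO and 100% = nicardipine control wells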
# Target sequence (Q9UNQ0 whole entry, looked up): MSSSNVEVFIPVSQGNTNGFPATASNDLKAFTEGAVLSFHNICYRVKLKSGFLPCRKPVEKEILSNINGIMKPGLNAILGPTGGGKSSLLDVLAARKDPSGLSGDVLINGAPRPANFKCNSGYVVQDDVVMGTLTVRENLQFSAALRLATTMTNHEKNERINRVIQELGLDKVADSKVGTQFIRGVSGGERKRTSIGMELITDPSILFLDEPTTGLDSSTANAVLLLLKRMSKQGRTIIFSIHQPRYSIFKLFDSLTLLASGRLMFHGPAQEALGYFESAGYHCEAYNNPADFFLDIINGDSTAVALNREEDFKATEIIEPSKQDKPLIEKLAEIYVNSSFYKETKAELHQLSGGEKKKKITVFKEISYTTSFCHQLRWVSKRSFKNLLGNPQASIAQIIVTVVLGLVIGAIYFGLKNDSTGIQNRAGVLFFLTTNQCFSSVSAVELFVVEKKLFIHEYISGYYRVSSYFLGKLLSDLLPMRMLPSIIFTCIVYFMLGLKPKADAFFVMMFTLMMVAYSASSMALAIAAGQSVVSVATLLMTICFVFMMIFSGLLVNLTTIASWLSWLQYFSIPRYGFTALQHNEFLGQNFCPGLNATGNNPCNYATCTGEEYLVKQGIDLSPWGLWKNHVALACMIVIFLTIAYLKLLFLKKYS
#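 Incubation: cells with compound and JC-1, 10 min at 25 °C, rotating, no wash / Test system: IgMXP3 (ABCG2) plus far-red-tagged CCRF-Adr (ABCB1) cells / Compound dosing: one concentration, 6.6 µM final / Also added: JC-1 fluorescent substrate / Evaluation: efflux inhibition in percent versus controls / Detection: flow cytometry, 530 nm JC-1 signal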
# ABCB1 confirm – inhibits human ABCB1 efflux, confirmed at single point | shares compounds with ABCG2 block | CCRF-Adr cells, JC-1 efflux, flow cytometry | inhibition, % at 6.6 µM | 270 tested, 7% active | AID 1451;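 active = inhibition of pump activity above 50%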;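 note: 0% = DMSO and 100% = nicardipine full pump inhibition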
# ABCG2 single pt – confirmation of human ABCG2 transporter inhibitors, ABCB1 counter-screen; shares compounds with ABCG2 block; IgMXP3 cells, JC-1 efflux, flow cytometry; inhibition, % at 6.6 µM; 270 tested, 6% active;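 active = inhibition above 50%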;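 note: 0% = DMSO wells and 100% = nicardipine pump inhibitor wells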
# IgMXP3 autofluor – counter-screen for ABCG2 inhibitors: compound fluorescence in IgMXP3 cells. shares compounds with ABCG2 block. 270 tested, 30% active. fluorescence at 6.6 µM. AID 1480. compound autofluorescence 488/530 nm, flow; hits give high values;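 active = fluorescence in ABCG2-expressing cells above the plate's control-well mean plus 3 SD, cut at about 15 in these data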;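 note: median cell fluorescence with compound minus that of DMSO-treated control cells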
# CCRF autofluor – CCRF-Adr autofluorescence flag for ABCB1 confirmation | shares compounds with ABCG2 block | CCRF-Adr cells, compound autofluorescence 488/530 nm, flow cytometry; hits give high values | fluorescence at 6.6 µM | 270 tested, 30% active | AID 1483;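 active = fluorescence beyond the plate control mean plus 3 SD, with a fluorescence-to-maximum score over 2, cut at about 25 in these data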
# Starred values were filed as active, the others as inactive; i = inactive; . = no result shown; + = active, no number.
SMILES,ABCB1 block,Mdm2 ligase inh,Rad51 HR inh,Arbovirus inh,ABCG2 block,ABCB1 confirm,ABCG2 single pt,IgMXP3 autofluor,CCRF autofluor
CCN(CC)C(=O)CSc1nnc([C@@H](N)C(C)C)o1,.,-15.0,1.1,.,.,.,.,.,.
CCOc1ccc(NC(=O)c2cccc3c2C(=O)N(CCOC)C3)cc1,3.1,5.1,2.3,4.3,82.2*,9.2,52.4*,7.36,11.7
CCN(CC)S(=O)(=O)c1ccc2oc(C(=O)O)c(C)c2c1,-0.3,-13.1,.,5.7,7.8,.,.,.,.
O=C(COC(=O)c1ccccc1C(=O)c1ccc(Cl)cc1)NC(c1ccccc1)c1ccccc1,2.4,-15.5,0.5,-0.1,21.2,.,.,.,.
Cc1[nH]c2ccccc2c(=O)c1CN1CCCCC1,1.2,-10.4,-3.9,5.1,7.6,.,.,.,.
CN1CCN(C2=CC3=CC(=C(C#N)C#N)CCC3CC2)CC1 (configuration not stated),+,-22.9,i,4.7,85.0*,68.4*,53.3*,28.8*,46.8*
CCN(CC)c1nc(-c2cccc(OC)c2O)nc2ccccc12,7.5,-19.9,7.0,-9.7,82.6*,25.1,23.7,17*,108*
CCN(CC)c1ccc2cc(-c3nc4ccccc4[nH]3)c(=O)oc2c1,39.4,-33.8,i,-3.0,65.3,-129.0,-14.7,122*,296*
COc1ccc(NS(=O)(=O)c2cc(NC(=O)c3ccc(C)s3)ccc2N2CCOCC2)cc1,.,1.9,-15.0,.,.,.,.,.,.
CC(=O)Nc1cccc(Oc2ncnc3scc(-c4ccccc4)c23)c1,0.5,-17.0,-2.7,45.3*,2.0,.,.,.,.
CCCN1C(=O)/C(=C/C=C2\N(CC)c3ccccc3C2(C)C)SC1=S,69.7*,-34.8,-4.7,-1.4,46.3,19.1,-12.6,96.1*,193*
C=CCOc1cccc(C2C(C(=O)c3ccc(C)o3)=C(O)C(=O)N2c2nccs2)c1 (configuration not stated),0.3,-40.6,-220.6,-6.6,0.7,.,.,.,.
O=C1S/C(=C/c2ccc(N3CCOCC3)o2)C(=O)N1Cc1ccc(F)cc1,6.8,.,-80.0,-35.8,111.4*,4.5,-10.3,196*,40.6*
Cc1oc(-c2ccccc2)cc1C(=O)NC1CCN(Cc2ccccc2)CC1,.,-14.0,1.8,.,.,.,.,.,.
Cc1cc(C)cc(Oc2ccccc2CO)c1,-0.5,-7.9,11.1,-3.1,0.0,.,.,.,.
COc1cccc(CNC(=O)C(=O)NCC(c2ccco2)N2CCOCC2)c1 (configuration not stated),65.1*,-9.5,6.8,-1.7,65.4,-0.1,0.7,-0.14,4.31
Cc1ccc(CNC(=O)C(=O)NCC(c2ccco2)N2CCOCC2)cc1 (configuration not stated),-0.1,-14.7,7.0,-9.3,-2.8,.,.,.,.
CC1=Nc2ccccc2/C1=C\c1nc(-c2ccc(C(F)(F)F)cc2)oc1O,44.1*,-12.5,4.6,11.2,49.2,-23.0,12.9,68.7*,201*
Cc1cc(C)n(-c2nc3c(c(=O)[nH]c(=O)n3C)n2Cc2ccc(F)cc2)n1,0.4,-3.8,65.7*,-0.1,0.6,.,.,.,.
CC(C)C(NS(=O)(=O)c1ccccc1)C(=O)OCc1cc([N+](=O)[O-])cc2c1OCOC2 (configuration not stated),2.5,-20.2,-15.1,18.5,89.4*,1.3,10.3,1.66,-0.99
CC1(C)CC(=O)C2=C(C1)OC(N)=C(C#N)C2c1cc2c(cc1[N+](=O)[O-])OCO2 (configuration not stated),.,-5.9,-169.3,4.2,-2.0,.,.,.,.
CN(C)S(=O)(=O)c1ccc(C(=O)N2CCN=C2SCc2ccccc2)cc1,1.4,-26.0,38.6,-3.4,4.0,.,.,.,.
COc1ccc2oc(C(=O)C3CC3)c(NC(=O)CCCN3C(=O)c4ccccc4C3=O)c2c1,.,.,.,-1.1,.,.,.,.,.
CCN1CCN(C2=CC3=CC(=C(C#N)C#N)CCC3CC2)CC1 (configuration not stated),69.6*,-22.6,i,-10.4,55.4,23.4,45.5,34.7*,92.9*
C=CCN1C(=O)/C(=C\C=C2\N(C)c3ccccc3C2(C)C)SC1=S,61.0*,0.7,i,-11.2,189.2*,26.5,-34.7,145*,186*
SMILES,ABCB1 block,Mdm2 ligase inh,Rad51 HR inh,Arbovirus inh,ABCG2 block,ABCB1 confirm,ABCG2 single pt,IgMXP3 autofluor,CCRF autofluor
CCN(CC)S(=O)(=O)c1ccc(C(=O)N(c2ccc(C)cc2)C2C=CS(=O)(=O)C2)cc1 (configuration not stated),37.3,-0.5,-1.6,5.0,19.1,1.6,0.9,3.61,-0.99
CC(=O)Nc1ccc(/C(C)=N/NC(=O)c2ccncc2)cc1,0.4,1.0,2.4,1.4,2.1,.,.,.,.
CCNC(=O)NC(=O)C(C)Sc1nc2cc(C(=O)OC)ccc2c(=O)n1-c1ccccc1 (configuration not stated),0.6,-16.3,-1.2,42.6*,0.0,.,.,.,.
CCOc1nc(-c2ccccc2)ccc1-c1noc(COC)n1,1.2,-11.5,-2.6,-4.4,76.1,-1.4,27.2,3.96,3.76
COc1cc(/C=C2\SC(=Nc3ccccc3)N(CCc3c[nH]c4ccccc34)C2=O)ccc1OC(C)C(=O)O (configuration not stated),-0.4,-10.9,10.2,-13.2,-2.3,.,.,.,.
COCCn1c(SCc2nc3scc(-c4ccc(Cl)cc4)c3c(=O)[nH]2)nnc1-c1cccc(C)c1,1.9,-8.2,-6.5,32.5*,19.7,.,.,.,.
CC1COC(=O)C(NNc2ccc(Cl)c(Cl)c2)=N1 (configuration not stated),0.8,0.5,-3.7,-23.6,4.9,.,.,.,.
S=c1[nH]nc(-c2cccnc2)n1/N=C/c1ccccc1,.,-7.1,7.1,.,.,.,.,.,.
Cc1ccccc1CN1CCc2c(OCC(=O)N3CCCc4ccccc43)cccc2C1=O,47.4*,-15.6,-3.5,-30.5,51.8,28.8,36.2,21.6*,12.9
Cn1cccc1-c1nc2ccccc2[nH]1,.,-7.2,.,.,.,.,.,.,.
O=C1CN(C(=O)CNCc2ccccc2)c2ccccc2N1,.,-6.0,.,.,.,.,.,.,.
CN(C)c1nc(OCCOC(=O)COc2ccc(Cl)cc2Cl)nc(N(C)C)n1,2.1,0.2,0.4,-0.5,24.6,.,.,.,.
COc1ccccc1NC(=O)C1CCCN(c2nc(C)cc(C)n2)C1 (configuration not stated),0.8,4.7,8.0,-8.1,11.1,.,.,.,.
Cc1cc(N2CCCCC2)ccc1[N+](=O)[O-],1.7,-15.0,-30.9,1.6,83.7*,1.1,7.7,0.76,2.41
Cc1ccc(OCC(=O)c2ccc(Cl)s2)c([N+](=O)[O-])n1,-0.7,-1.8,-4.7,-3.0,-1.2,.,.,.,.
O=C(Nc1ccc(Cl)cc1C(F)(F)F)c1ccccc1,43.5*,-4.5,-2.9,-5.2,36.2,0.8,9.4,0.26,-3.44
Oc1ccccc1-c1cc(-c2ccccc2)no1,0.2,-41.9,-7.0,7.0,2.0,.,.,.,.
O=c1cc(-c2ccccc2)[nH][nH]1,81.9*,0.9,-2.2,-5.8,-1.8,1.4,-1.7,-1.14,0.06

# Assay outcomes as filed in PubChem BioAssay.
